Data taken from ChEMBL document CHEMBL4699546, “Synthesis and structure-activity relationships for tetrahydroisoquinoline-based inhibitors of Mycobacterium tuberculosis” (Bioorg Med Chem, 2020).
Converted amounts (≈) assume the structure as drawn.

Key:
[1] = Inhibition of human ATPsynthase
[2] = Inhibition of Mycobacterium smegmatis ATPsynthase; design: species or system Mycolicibacterium smegmatis
[3] = test system: Mycobacterium tuberculosis; assay: Antimycobacterial activity against Mycobacterium tuberculosis H37Rv ATCC 27294 assessed as reduction in bacterial growth incubated for 10 days in under anaerobic condition by luminometric assay; assay type: functional; conditions: H37Rv ATCC 27294, 240 h, time 10 day
Procedure, shortened: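 Growth inhibition of M.tb H37Rv under non-replicating conditions (LORA), reported as minimum inhibitory concentration in µg/mL; tested at the Institute for Tuberculosis Research, University of Illinois at Chicago.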

[4] = test system: Mycobacterium tuberculosis; assay: Antimycobacterial activity against Mycobacterium tuberculosis H37Rv ATCC 27294 assessed as reduction in bacterial growth incubated for 4 days under aerobic condition by alamar blue based fluorescence assay; assay type: functional; conditions: H37Rv ATCC 27294, 96 h, time 4 day
Procedure, shortened: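 Replicating aerobic culture of M.tb H37Rv, MABA read-out; value is the minimum inhibitory concentration in µg/mL; assay run at the Institute for Tuberculosis Research, University of Illinois at Chicago.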

Vero = assay: Cytotoxicity against African green monkey Vero cells assessed as reduction in cell viability incubated for 72 hrs by MTS-PMS assay; assay type: cell-based; conditions: Chlorocebus sabaeus
Procedure, shortened: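 Mammalian cytotoxicity measured in Vero (green monkey kidney epithelial) cells; value reported as IC50 in µg/mL.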

[5] = Metabolic stability in mouse liver microsomes assessed as intrinsic clearance; assay type: ADME, Microsome
[6] = Metabolic stability in human liver microsomes assessed as intrinsic clearance; assay type: ADME, Microsome
[7] = test system: ATP synthase (human vs Mycobacterium smegmatis); assay: Selectivity index, ratio of IC50 for human ATPsynthase to IC50 for Mycobacterium smegmatis ATPsynthase; assay type: toxicity; conditions: read-out: Ratio IC50

SMILES | IC50 [1] [µg/mL] | IC50 [2] [µg/mL] | MIC90 [3] [µg/mL] | MIC90 [4] [µg/mL] | IC50 (Vero) [µg/mL] | CLH [5] [mL/h/kg] | CLH [6] [mL/h/kg] | selectivity ratio [7]
Cc1ccc(N2CCN(C)CC2)c2c1CCN(C(=O)N1CCC(Oc3ccccc3C(F)(F)F)CC1)C2 | 48 (≈ 92.9 µM) | 6.2 (≈ 12 µM) |  |  |  |  |  | 
Cc1cc(Cl)ccc1-c1ccc(CN2CCc3c(C)ccc(N4CCN(C)CC4)c3C2)nc1 |  |  | 5.2 (≈ 11.3 µM) | 0.79 (≈ 1.71 µM) | 14 (≈ 30.4 µM) | 14.3 | 5.52 | 
Cc1cc(Cl)ccc1-c1ccc(N2CCc3c(C)ccc(N4CCN(C)CC4)c3C2)nc1 | 23 (≈ 51.5 µM) | 5.5 (≈ 12.3 µM) | 2.4 (≈ 5.37 µM) | 1.9 (≈ 4.25 µM) | 22 (≈ 49.2 µM) | 2.1 | 1.32 | 
Cc1ccc(N2CCN(C)CC2)c2c1CCN(C(=O)Nc1ccc(-c3cc(C(F)(F)F)cc(C(F)(F)F)c3)cn1)C2 | 13 (≈ 22.5 µM) | 14 (≈ 24.2 µM) |  |  |  |  |  | 
COc1ccc(N2CCN(C)CC2)c2c1CCN(c1ccc(-c3cc(C(F)(F)F)cc(C(F)(F)F)c3)cn1)C2 |  |  | 12 (≈ 21.8 µM) | 7.9 (≈ 14.3 µM) | 19 (≈ 34.5 µM) |  |  | 
CCc1ccc(N2CCN(C)CC2)c2c1CCN(C(=O)Nc1ccc(-c3ccc(C(F)(F)F)cc3)cn1)C2 | 7.2 (≈ 13.8 µM) | 2.2 (≈ 4.2 µM) |  |  |  | 48.6 | 6.42 | 
Cc1cc(Cl)ccc1-c1ccc(NC(=O)N2CCc3c(F)ccc(N4CCN(C)CC4)c3C2)nc1 | 17 (≈ 34.4 µM) | 1.8 (≈ 3.64 µM) |  |  |  | 3.9 | 3 | 
CN1CCN(c2cccc3c2CN(Cc2ccc(-c4ccc(Cl)cc4)cn2)CC3)CC1 | > 500 | 7.2 (≈ 16.6 µM) |  |  |  | 14.3 | 7.26 | > 70
Cc1ccc(N2CCN(C)CC2)c2c1CCN(c1ccc(-c3ccc(C(C)(C)C)cc3)cn1)C2 |  |  | 3.4 (≈ 7.48 µM) | 1.4 (≈ 3.08 µM) | 18 (≈ 39.6 µM) | 3.36 | 2.46 | 
COc1ccc(N2CCN(C)CC2)c2c1CCN(C(=O)Nc1ccc(-c3ccc(Cl)cc3Cl)cn1)C2 | 27 (≈ 51.3 µM) | 3 (≈ 5.7 µM) |  |  |  | 35 | 2.88 | 
CN1CCN(c2cccc3c2CN(C(=O)Nc2ccc(-c4ccc(OC(F)(F)F)cc4)cn2)CC3)CC1 | > 500 | 6.2 (≈ 12.1 µM) |  |  |  |  |  | > 80
COc1ccc(N2CCN(C)CC2)c2c1CCN(Cc1ccc(-c3ccc(Cl)cc3C)cn1)C2 |  |  | 6.1 (≈ 12.8 µM) | 1.8 (≈ 3.77 µM) | 12 (≈ 25.2 µM) |  |  | 
COc1ccc(N2CCN(C)CC2)c2c1CCN(C(=O)Nc1ccc(-c3ccc(Cl)cc3C)cn1)C2 | 20 (≈ 39.5 µM) | 6.3 (≈ 12.4 µM) |  |  |  |  |  | 
Cc1ccc(N2CCN(C)CC2)c2c1CCN(C(=O)N1CCC(Oc3ccc(OC(F)(F)F)cc3)CC1)C2 |  |  |  |  |  | 2.4 | 2.88 | 
COc1nc2ccc(Br)cc2cc1[C@@H](c1ccccc1)[C@@](O)(CCN(C)C)c1cccc2ccccc12 [BEDAQUILINE] | > 1000 |  |  |  |  |  |  | 
